Experimental data as given in ChEMBL document CHEMBL4346654 (Eur J Med Chem, 2019).
In brackets after ≈: the same amount, converted by molar mass.

What was measured:
Format in all cases: functional
Staphylococcus aureus [1] = assay: Antibacterial activity against MLS-resistant Staphylococcus aureus PU 32 expressing inducible ermA gene assessed as reduction in microbial growth by CLSI based two-fold broth dilution method
Streptococcus pneumoniae [2] = assay: Antibacterial activity against erythromycin-susceptible Streptococcus pneumoniae ATCC49619 assessed as reduction in microbial growth by CLSI based two-fold broth dilution method
Streptococcus pneumoniae [3] = assay: Bactericidal activity against erythromycin-susceptible Streptococcus pneumoniae ATCC49619 pretreated followed by subculture in absence of compound measured after 24 hrs
Procedure, shortened: (§1)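 Isolates were identified by 16S rDNA sequencing. MIC was determined by CLSI-recommended two-fold broth dilution. For MBC, samples from 1–8 fold MIC were transferred to culture medium and subcultured for 24 h without antibiotic.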

Haemophilus influenzae [4] = assay: Antibacterial activity against azithromycin-susceptible Haemophilus influenzae ATCC 49247 assessed as reduction in microbial growth by CLSI based two-fold broth dilution method
Streptococcus pneumoniae [5] = assay: Selectivity ratio of MBC to MIC for erythromycin-susceptible Streptococcus pneumoniae ATCC49619; procedure, shortened: as §1
Streptococcus pneumoniae [6] = assay: Antibacterial activity against Streptococcus pneumoniae 07P390 expressing constitutive ermB gene assessed as reduction in microbial growth by CLSI based two-fold broth dilution method
Streptococcus pneumoniae [7] = assay: Antibacterial activity against penicillin-susceptible Streptococcus pneumoniae PU 09 expressing mef gene assessed as reduction in microbial growth by CLSI based two-fold broth dilution method
Streptococcus pneumoniae [8] = assay: Bactericidal activity against penicillin-susceptible Streptococcus pneumoniae PU 09 expressing mef gene pretreated followed by subculture in absence of compound measured after 24 hrs; procedure, shortened: as §1
Streptococcus pneumoniae [9] = assay: Selectivity ratio of MBC to MIC for penicillin-susceptible Streptococcus pneumoniae PU 09 expressing mef gene; procedure, shortened: as §1
Haemophilus influenzae [10] = assay: Bactericidal activity against azithromycin-susceptible Haemophilus influenzae ATCC 49247 pretreated followed by subculture in absence of compound measured after 24 hrs; procedure, shortened: as §1
Haemophilus influenzae [11] = assay: Selectivity ratio of MBC to MIC for azithromycin-susceptible Haemophilus influenzae ATCC 49247; procedure, shortened: as §1
Streptococcus pyogenes [12] = assay: Antibacterial activity against MLS-resistant Streptococcus pyogenes 01-968 expressing inducible ermB gene assessed as reduction in microbial growth by CLSI based two-fold broth dilution method
Streptococcus pyogenes [13] = assay: Bactericidal activity against MLS-resistant Streptococcus pyogenes 01-968 expressing inducible ermB gene pretreated followed by subculture in absence of compound measured after 24 hrs
Procedure, shortened: (§2)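 MBC assay. Following MIC determination by CLSI standard two-fold broth dilution, samples at 1–8 fold MIC were transferred to fresh culture medium. They were subcultured for 24 h without antibiotic. Isolates were identified by 16S rDNA sequencing. S. aureus ATCC 29213 was used as a control strain.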

Streptococcus pyogenes [14] = assay: Selectivity ratio of MBC to MIC for MLS-resistant Streptococcus pyogenes 01-968 expressing inducible ermB gene
Procedure, shortened: (§3)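 MBC/MIC ratio. MIC was measured by CLSI standard two-fold broth dilution. MBC was measured by transferring samples at 1–8 fold MIC to culture medium and subculturing for 24 h without antibiotic. Isolates were identified by 16S rDNA sequencing.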

Staphylococcus aureus [15] = assay: Bactericidal activity against MLS/methicillin-resistant Staphylococcus aureus PU 32 expressing inducible ermA gene pretreated followed by subculture in absence of compound measured after 24 hrs; procedure, shortened: as §2
Staphylococcus aureus [16] = assay: Selectivity ratio of MBC to MIC for MLS/methicillin-resistant Staphylococcus aureus PU 32 expressing inducible ermA gene; procedure, shortened: as §3
Staphylococcus aureus [17] = assay: Antibacterial activity against MLS-resistant Staphylococcus aureus PU 20 expressing constitutive ermC gene assessed as reduction in microbial growth by CLSI based two-fold broth dilution method
Staphylococcus aureus [18] = assay: Bactericidal activity against MLS-resistant Staphylococcus aureus PU 20 expressing constitutive ermC gene pretreated followed by subculture in absence of compound measured after 24 hrs; procedure, shortened: as §2
Streptococcus pneumoniae [19] = assay: Bactericidal activity against Streptococcus pneumoniae 07P390 expressing constitutive ermB gene pretreated followed by subculture in absence of compound measured after 24 hrs; procedure, shortened: as §1

| SMILES | MIC (Staphylococcus aureus [1]) [µg/mL] | MIC (Streptococcus pneumoniae [2]) [µg/mL] | MBC (Streptococcus pneumoniae [3]) [µg/mL] | MIC (Haemophilus influenzae [4]) [µg/mL] | Selectivity ratio (Streptococcus pneumoniae [5]) | MIC (Streptococcus pneumoniae [6]) [µg/mL] | MIC (Streptococcus pneumoniae [7]) [µg/mL] | MBC (Streptococcus pneumoniae [8]) [µg/mL] | Selectivity ratio (Streptococcus pneumoniae [9]) | MBC (Haemophilus influenzae [10]) [µg/mL] | Selectivity ratio (Haemophilus influenzae [11]) | MIC (Streptococcus pyogenes [12]) [µg/mL] | MBC (Streptococcus pyogenes [13]) [µg/mL] | Selectivity ratio (Streptococcus pyogenes [14]) | MBC (Staphylococcus aureus [15]) [µg/mL] | Selectivity ratio (Staphylococcus aureus [16]) | MIC (Staphylococcus aureus [17]) [µg/mL] | MBC (Staphylococcus aureus [18]) [µg/mL] | MBC (Streptococcus pneumoniae [19]) [µg/mL] |
| --- | --- | --- | --- | --- | --- | --- | --- | --- | --- | --- | --- | --- | --- | --- | --- | --- | --- | --- | --- |
| CC[C@H]1OC(=O)[C@@](C)(F)C(=O)[C@H](C)[C@@H](O[C@@H]2O[C@H](C)C[C@H](N(C)C)[C@H]2O)[C@](C)(OC)C[C@@H](C)/C(=N\OCC#Cc2cnc(N)c3ccccc23)[C@H](C)[C@H]2OC(=O)O[C@@]21C | 8 | 2 | 4 (≈ 4.84 µM) | 64 | 2 | > 32 | 16 | 16 (≈ 19.3 µM) | 1 | 64 (≈ 77.4 µM) | 1 | 1 | 8 (≈ 9.67 µM) | 8 | 32 (≈ 38.7 µM) | 4 | 128 | > 128 |  |
| CC[C@H]1OC(=O)[C@@](C)(F)C(=O)[C@H](C)[C@@H](O[C@@H]2O[C@H](C)C[C@H](N(C)C)[C@H]2O)[C@](C)(OC)C[C@@H](C)/C(=N\OCC#Cc2ccc(N)nc2)[C@H](C)[C@H]2OC(=O)O[C@@]21C | 1 | 0.25 | 0.5 (≈ 0.644 µM) | 16 | 2 | > 32 | 2 | 2 (≈ 2.57 µM) | 1 | 32 (≈ 41.2 µM) | 2 | 0.125 | > 1 | >8 | > 8 | >8 | 256 | > 256 |  |
| CC[C@H]1OC(=O)[C@H](C)[C@@H](O[C@H]2C[C@@](C)(OC)[C@@H](O)[C@H](C)O2)[C@H](C)[C@@H](O[C@@H]2O[C@H](C)C[C@H](N(C)C)[C@H]2O)[C@](C)(OC)C[C@@H](C)C(=O)[C@H](C)[C@@H](O)[C@]1(C)O [CLARITHROMYCIN] | 32 | 0.062 | 0.25 (≈ 0.334 µM) | 4 | 4 | > 32 | 4 | 32 (≈ 42.8 µM) | 8 | 8 (≈ 10.7 µM) | 2 | 8 | > 64 | >8 | > 256 | >8 | > 256 |  |  |
| CC[C@H]1OC(=O)[C@@](C)(F)C(=O)[C@H](C)[C@@H](O[C@@H]2O[C@H](C)C[C@H](N(C)C)[C@H]2O)[C@](C)(OC)C[C@@H](C)/C(=N\OCC#Cc2cncc(NC(C)=O)c2)[C@H](C)[C@H]2OC(=O)O[C@@]21C | 1 | 0.062 | 0.25 (≈ 0.305 µM) | 8 | 4 | > 32 | 4 | 4 (≈ 4.88 µM) | 1 | 16 (≈ 19.5 µM) | 2 | 0.125 | > 1 | >8 | > 8 | >8 | > 256 |  |  |
| CC[C@H]1OC(=O)[C@@](C)(F)C(=O)[C@H](C)[C@@H](O[C@@H]2O[C@H](C)C[C@H](N(C)C)[C@H]2O)[C@](C)(OC)C[C@@H](C)/C(=N\OCC#Cc2cncc(C#N)c2)[C@H](C)[C@H]2OC(=O)O[C@@]21C | 0.5 | 0.125 | 0.125 (≈ 0.159 µM) | 8 | 1 | > 32 | 1 | 2 (≈ 2.54 µM) | 2 | 16 (≈ 20.3 µM) | 2 | 0.25 | > 2 | >8 | > 4 | >8 | 128 | > 256 |  |
| CC[C@H]1OC(=O)[C@@](C)(F)C(=O)[C@H](C)[C@@H](O[C@@H]2O[C@H](C)C[C@H](N(C)C)[C@H]2O)[C@](C)(OC)C[C@@H](C)/C(=N\OC/C=C/c2cncc(N)c2)[C@H](C)[C@H]2OC(=O)O[C@@]21C | 0.5 | 0.125 | 0.125 (≈ 0.16 µM) | 8 | 1 | > 32 | 1 | 1 (≈ 1.28 µM) | 1 | 16 (≈ 20.5 µM) | 2 | 0.031 | > 0.25 | >8 | > 4 | >8 | 256 | > 256 |  |
| CC[C@H]1OC(=O)[C@@](C)(F)C(=O)[C@H](C)[C@@H](O[C@@H]2O[C@H](C)C[C@H](N(C)C)[C@H]2O)[C@](C)(OC)C[C@@H](C)/C(=N\OC/C=C/c2ccc3ncc(C(=O)O)cc3c2)[C@H](C)[C@H]2OC(=O)O[C@@]21C | 4 | 1 | 2 (≈ 2.33 µM) | 32 | 2 | 32 | 16 | 32 (≈ 37.3 µM) | 2 | 64 (≈ 74.6 µM) | 2 | 0.062 | > 0.5 | >8 | > 32 | >8 | > 256 |  | > 32 |
| CC[C@H]1OC(=O)[C@@](C)(F)C(=O)[C@H](C)[C@@H](O[C@@H]2O[C@H](C)C[C@H](N(C)C)[C@H]2O)[C@](C)(OC)C[C@@H](C)/C(=N\OC/C=C/c2cncc(C(=O)O)c2)[C@H](C)[C@H]2OC(=O)O[C@@]21C | 8 | 0.25 | 0.5 (≈ 0.619 µM) | 32 | 2 | > 32 | 8 | 16 (≈ 19.8 µM) | 2 | 32 (≈ 39.6 µM) | 1 | 0.5 | > 4 | >8 | > 64 | >8 | > 256 |  |  |
| CC[C@H]1OC(=O)[C@@](C)(F)C(=O)[C@H](C)[C@@H](O[C@@H]2O[C@H](C)C[C@H](N(C)C)[C@H]2O)[C@](C)(OC)C[C@@H](C)/C(=N\OCC#Cc2ccc([N+](=O)[O-])nc2)[C@H](C)[C@H]2OC(=O)O[C@@]21C | 0.25 | 0.125 | 0.125 (≈ 0.155 µM) | 16 | 1 | > 32 | 1 | 4 (≈ 4.96 µM) | 4 | 32 (≈ 39.7 µM) | 2 | 0.016 | 0.062 (≈ 0.0768 µM) | 4 | 2 (≈ 2.48 µM) | 8 | 128 | > 256 |  |
| CC[C@H]1OC(=O)[C@@](C)(F)C(=O)[C@H](C)[C@@H](O[C@@H]2O[C@H](C)C[C@H](N(C)C)[C@H]2O)[C@](C)(OC)C[C@@H](C)/C(=N\OCC#Cc2cncc(N)c2)[C@H](C)[C@H]2OC(=O)O[C@@]21C | 0.5 | 0.25 | 0.5 (≈ 0.644 µM) | 16 | 2 | > 32 | 4 | 4 (≈ 5.15 µM) | 1 | 32 (≈ 41.2 µM) | 2 | 0.062 | > 0.5 | >8 | > 4 | >8 | > 256 |  |  |
| CC[C@H]1OC(=O)[C@@](C)(F)C(=O)[C@H](C)[C@@H](O[C@@H]2O[C@H](C)C[C@H](N(C)C)[C@H]2O)[C@](C)(OC)C[C@@H](C)/C(=N\OCC#Cc2cncc(C(N)=O)c2)[C@H](C)[C@H]2OC(=O)O[C@@]21C | 1 | 0.25 | 1 (≈ 1.24 µM) | 16 | 4 | > 32 | 2 | 2 (≈ 2.48 µM) | 1 | 32 (≈ 39.8 µM) | 2 | 0.125 | > 1 | >8 | > 8 | >8 | > 256 |  |  |
